Measured values from ChEMBL document CHEMBL1124553, “Brain-specific chemical delivery systems for beta-lactam antibiotics. In vitro and in vivo studies of some dihydropyridine and dihydroisoquinoline derivatives of benzylpenicillin in rats” (J Med Chem, 1989).
Each block holds one compound with its values, some of them ahead of it.

Key:
[1] = test system: Rattus norvegicus; assay: Concentration of compound in rat kidney after intravenous injection of 20 mg/kg benzyl-penicillin after 1 min; assay type: functional, organism-based; design: dose 20 mg/kg
In short: (§1)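 Male Sprague-Dawley rats (200-250 g), conscious, received 60 µmol/kg (equimolar to 20 mg/kg benzylpenicillin) by tail-vein injection. Benzylpenicillin K was given in water/ethanol/propylene glycol, and the delivery systems in ethanol:propylene glycol 7:3, at 20 mg/mL. Rats were decapitated at set times (4-6 per point), with trunk blood heparinized and brain, kidney, liver and lung frozen. Benzylpenicillin was measured by disk microbioassay (Bacillus subtilis ATCC 6633) after >5-volume sterile-water dilution or homogenization, against matrix calibration curves; assay limit 0.05 µg/mL.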

[2] = test system: Rattus norvegicus; assay: Concentration of compound in rat kidney after intravenous injection of 20 mg/kg benzyl-penicillin after 20 min; assay type: functional, organism-based; design: dose 20 mg/kg; in short: as §1
[3] = test system: Rattus norvegicus; assay: Concentration of compound in rat kidney after intravenous injection of 20 mg/kg benzyl-penicillin after 3 min; assay type: functional, organism-based; design: dose 20 mg/kg; in short: as §1
[4] = test system: Rattus norvegicus; assay: Concentration of compound in rat kidney after intravenous injection of 20 mg/kg benzyl-penicillin after 40 min; assay type: functional, organism-based; design: dose 20 mg/kg; in short: as §1
[5] = test system: Rattus norvegicus; assay: Concentration of compound in rat kidney after intravenous injection of 20 mg/kg benzyl-penicillin after 5 min; assay type: functional, organism-based; design: dose 20 mg/kg; in short: as §1
[6] = test system: Rattus norvegicus; assay: Concentration of compound in rat kidney after intravenous injection of 20 mg/kg benzyl-penicillin after 60 min; assay type: functional, organism-based; design: dose 20 mg/kg; in short: as §1
[7] = test system: Rattus norvegicus; assay: Concentration of compound in rat kidney after intravenous injection of 20 mg/kg benzyl-penicillin after 10 min; assay type: functional, organism-based; design: dose 20 mg/kg; in short: as §1
[8] = test system: Rattus norvegicus; assay: Concentration of compound in rat liver after intravenous injection of 20 mg/kg benzyl-penicillin after 1 min; assay type: functional, organism-based; design: dose 20 mg/kg; in short: as §1
[9] = test system: Rattus norvegicus; assay: Concentration of compound in rat liver after intravenous injection of 20 mg/kg benzyl-penicillin after 10 min; assay type: functional, organism-based; design: dose 20 mg/kg; in short: as §1
[10] = test system: Rattus norvegicus; assay: Concentration of compound in rat liver after intravenous injection of 20 mg/kg benzyl-penicillin after 20 min; assay type: functional, organism-based; design: dose 20 mg/kg; in short: as §1
[11] = test system: Rattus norvegicus; assay: Concentration of compound in rat liver after intravenous injection of 20 mg/kg benzyl-penicillin after 3 min; assay type: functional, organism-based; design: dose 20 mg/kg; in short: as §1
[12] = test system: Rattus norvegicus; assay: Concentration of compound in rat liver after intravenous injection of 20 mg/kg benzyl-penicillin after 40 min; assay type: functional, organism-based; design: dose 20 mg/kg; in short: as §1
[13] = test system: Rattus norvegicus; assay: Concentration of compound in rat liver after intravenous injection of 20 mg/kg benzyl-penicillin after 5 min; assay type: functional, organism-based; design: dose 20 mg/kg; in short: as §1
[14] = test system: Rattus norvegicus; assay: Concentration of compound in rat blood after intravenous injection of 20 mg/kg benzyl-penicillin after 1 min; assay type: functional, organism-based; design: dose 20 mg/kg; in short: as §1
[15] = test system: Rattus norvegicus; assay: Concentration of compound in rat blood after intravenous injection of 20 mg/kg benzyl-penicillin after 10 min; assay type: functional, organism-based; design: dose 20 mg/kg; in short: as §1
[16] = test system: Rattus norvegicus; assay: Concentration of compound in rat blood after intravenous injection of 20 mg/kg benzyl-penicillin after 20 min; assay type: functional, organism-based; design: dose 20 mg/kg; in short: as §1
[17] = test system: Rattus norvegicus; assay: Concentration of compound in rat blood after intravenous injection of 20 mg/kg benzyl-penicillin after 3 min; assay type: functional, organism-based; design: dose 20 mg/kg; in short: as §1
[18] = test system: Rattus norvegicus; assay: Concentration of compound in rat blood after intravenous injection of 20 mg/kg benzyl-penicillin after 40 min; assay type: functional, organism-based; design: dose 20 mg/kg; in short: as §1
[19] = test system: Rattus norvegicus; assay: Concentration of compound in rat blood after intravenous injection of 20 mg/kg benzyl-penicillin after 5 min; assay type: functional, organism-based; design: dose 20 mg/kg; in short: as §1
[20] = test system: Rattus norvegicus; assay: Concentration of compound in rat blood after intravenous injection of 20 mg/kg benzyl-penicillin after 60 min; assay type: functional, organism-based; design: dose 20 mg/kg; in short: as §1
[21] = test system: Rattus norvegicus; assay: Concentration of compound in rat brain after intravenous injection of 20 mg/kg benzyl-penicillin after 1 min; assay type: functional, organism-based; design: dose 20 mg/kg; in short: as §1
[22] = test system: Rattus norvegicus; assay: Concentration of compound in rat brain after intravenous injection of 20 mg/kg benzyl-penicillin after 10 min; assay type: functional, organism-based; design: dose 20 mg/kg; in short: as §1
[23] = test system: Rattus norvegicus; assay: Concentration of compound in rat brain after intravenous injection of 20 mg/kg benzyl-penicillin after 3 min; assay type: functional, organism-based; design: dose 20 mg/kg; in short: as §1
[24] = test system: Rattus norvegicus; assay: Concentration of compound in rat brain after intravenous injection of 20 mg/kg benzyl-penicillin after 5 min; assay type: functional, organism-based; design: dose 20 mg/kg; in short: as §1
[25] = test system: Rattus norvegicus; assay: Concentration of compound in rat liver after intravenous injection of 20 mg/kg benzyl-penicillin after 60 min; assay type: functional, organism-based; design: dose 20 mg/kg; in short: as §1
[26] = test system: Rattus norvegicus; assay: Concentration of compound in rat lung after intravenous injection of 20 mg/kg benzyl-penicillin after 1 min; assay type: functional, organism-based; design: dose 20 mg/kg; in short: as §1
[27] = test system: Rattus norvegicus; assay: Concentration of compound in rat lung after intravenous injection of 20 mg/kg benzyl-penicillin after 10 min; assay type: functional, organism-based; design: dose 20 mg/kg; in short: as §1
[28] = test system: Rattus norvegicus; assay: Concentration of compound in rat lung after intravenous injection of 20 mg/kg benzyl-penicillin after 20 min; assay type: functional, organism-based; design: dose 20 mg/kg; in short: as §1
[29] = test system: Rattus norvegicus; assay: Concentration of compound in rat lung after intravenous injection of 20 mg/kg benzyl-penicillin after 3 min; assay type: functional, organism-based; design: dose 20 mg/kg; in short: as §1
[30] = test system: Rattus norvegicus; assay: Concentration of compound in rat lung after intravenous injection of 20 mg/kg benzyl-penicillin after 40 min; assay type: functional, organism-based; design: dose 20 mg/kg; in short: as §1
[31] = test system: Rattus norvegicus; assay: Concentration of compound in rat lung after intravenous injection of 20 mg/kg benzyl-penicillin after 5 min; assay type: functional, organism-based; design: dose 20 mg/kg; in short: as §1
[32] = test system: Rattus norvegicus; assay: Concentration of compound in rat lung after intravenous injection of 20 mg/kg benzyl-penicillin after 60 min; assay type: functional, organism-based; design: dose 20 mg/kg; in short: as §1
[33] = Half-life for disappearance of compound from dog whole blood; assay type: ADME, organism-based, Canis lupus familiaris
In short: (§2)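 Freshly collected whole blood, or 10% w/v brain homogenate in pH 7.4 phosphate buffer (ionic strength 0.15), was prewarmed to 37 °C. Compound was spiked from an 8 mM DMSO stock to 40 µM final. Timed samples were quenched in 8% DMSO/acetonitrile, centrifuged, filtered and analyzed by reversed-phase C8 HPLC with UV detection. K came from linear regression of log peak height versus time, with t1/2 derived from it. Values are mean ± SE of three determinations in different animal samples.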

[34] = Half-life for disappearance of compound from human whole blood; assay type: ADME, organism-based; in short: as §2
[35] = Half-life for disappearance of compound from rabbit 10% brain homogenate; assay type: ADME, Oryctolagus cuniculus; in short: as §2
[36] = Half-life for disappearance of compound from rabbit whole blood; assay type: ADME, organism-based, Oryctolagus cuniculus; in short: as §2
[37] = Half-life for disappearance of compound from rat 10% brain homogenate; assay type: ADME; in short: as §2
[38] = Half-life for disappearance of compound from rat whole blood; assay type: ADME, organism-based; in short: as §2
[39] = organism: Canis familiaris; assay: Pseudo first-order rate constant (K) for disappearance of compound from dog whole blood; assay type: ADME, organism-based, Canis lupus familiaris; in short: as §2
[40] = organism: Homo sapiens; assay: Pseudo first-order rate constant (K) for disappearance of compound from human whole blood; assay type: ADME, organism-based; in short: as §2
[41] = organism: Oryctolagus cuniculus; assay: Pseudo first-order rate constant (K) for disappearance of compound from rabbit 10% brain homogenate; assay type: ADME
In short: (§3)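 Freshly collected whole blood (rat trunk blood; rabbit) or 10% w/v brain homogenate made in pH 7.4 phosphate buffer (μ = 0.15), prewarmed to 37 °C. Compound added from 8 mM DMSO stock to a final 40 μM. Timed 0.3 mL samples were quenched in 8% DMSO/acetonitrile, centrifuged, filtered and analysed by reversed-phase C8 HPLC-UV. K came from linear regression of log peak height versus time; n=3 animal samples.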

[42] = organism: Oryctolagus cuniculus; assay: Pseudo first-order rate constant (K) for disappearance of compound from rabbit whole blood; assay type: ADME, organism-based; in short: as §3
[43] = organism: Rattus norvegicus; assay: Pseudo first-order rate constant (K) for disappearance of compound from rat 10% brain homogenate; assay type: ADME; in short: as §3
[44] = Pseudo first-order rate constant (K) for disappearance of compound from rat whole blood; assay type: ADME, tissue-based; in short: as §3

Compound: CC1(C)S[C@@H]2[C@H](NC(=O)Cc3ccccc3)C(=O)N2[C@H]1C(=O)O
- Concentration [1]: 33.6 µg/mL
- Concentration [2]: 20.8 µg/mL
- Concentration [3]: 120 µg/mL
- Concentration [4]: 6.2 µg/mL
- Concentration [5]: 88.5 µg/mL
- Concentration [6]: 1.1 µg/mL
- Concentration [7]: 27.6 µg/mL
- Concentration [8]: 15.1 µg/mL
- Concentration [9]: 17.7 µg/mL
- Concentration [10]: 7.5 µg/mL
- Concentration [11]: 38.9 µg/mL
- Concentration [12]: 2.9 µg/mL
- Concentration [13]: 30.7 µg/mL
- Concentration [14]: 64.6 µg/mL
- Concentration [15]: 8.5 µg/mL
- Concentration [16]: 2.8 µg/mL
- Concentration [17]: 25.2 µg/mL
- Concentration [18]: 1.3 µg/mL
- Concentration [19]: 22.8 µg/mL
- Concentration [20]: 0.4 µg/mL
- Concentration [21]: 2.7 µg/mL
- Concentration [22]: 0.3 µg/mL
- Concentration [23]: 1.3 µg/mL
- Concentration [24]: 0.9 µg/mL
- Concentration [25]: 0.7 µg/mL
- Concentration [26]: 52.5 µg/mL
- Concentration [27]: 9.5 µg/mL
- Concentration [28]: 2.3 µg/mL
- Concentration [29]: 30.3 µg/mL
- Concentration [30]: 1.4 µg/mL
- Concentration [31]: 22.4 µg/mL
- Concentration [32]: 0.7 µg/mL

- half-life [33]: 11.5 min
- half-life [34]: 6.7 min
- half-life [35]: 16.7 min
- half-life [36]: 2 min
- half-life [37]: 28.2 min
- half-life [38]: 1.6 min
- K [39]: 0.061 min⁻¹
- K [40]: 0.105 min⁻¹
- K [41]: 0.043 min⁻¹
- K [42]: 0.33 min⁻¹
- K [43]: 0.025 min⁻¹
- K [44]: 0.435 min⁻¹
Compound: C[n+]1cccc(C(=O)OCCOC(=O)C2N3C(=O)C(NC(=O)Cc4ccccc4)C3SC2(C)C)c1.[I-] (centres undefined)
